Assay results reported in ChEMBL document CHEMBL3085624, “Design, synthesis, and biological evaluation of novel investigational nonapeptide KISS1R agonists with testosterone-suppressive activity” (J Med Chem, 2013).
Active and inactive are the calls of the source. No cut-off for these calls is given here. Non-standard residues stand in square brackets, D forms with d. Residues, ends and D or L forms follow the SMILES beside them. 2Nal = N[C@@H](Cc1ccc2ccccc2c1)C(=O)O; Arg(Me) = CNC(=N)NCCC[C@H](N)C(=O)O; d3Pal = N[C@H](Cc1cccnc1)C(=O)O; d4Pal = N[C@H](Cc1ccncc1)C(=O)O; Cha = N[C@@H](CC1CCCCC1)C(=O)O; azaGly = NNC(=O)O

Experiments:
KiSS-1 receptor [1] = molecular target: KiSS-1 receptor (Rattus norvegicus, UniProt Q924U1); assay: Binding affinity to rat KISS1R
KiSS-1 receptor [2] = molecular target: T1, KiSS-1 receptor (Homo sapiens, UniProt Q969F8); assay: Binding affinity to human KISS1R expressed in CHO cell membranes
KiSS-1 receptor [3] = molecular target: T1, KiSS-1 receptor; assay: Agonist activity at recombinant human KISS1R expressed in CHO cells assessed as intracellular calcium mobilization incubated for 30 mins at 37 degC and 30 mins at room temperature by Fluo-4 NW staining-based FLIPR assay relative to Metastin (45 to 54); type: functional, cell-based
Procedure, shortened: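 CHO cells stably expressing human KISS1R seeded at 15,000 cells/well, cultured 24 h, then loaded with Fluo-4 Direct in HBSS with 4 mM probenecid and 0.1% BSA (30 min 37 °C, 30 min room temperature). Compounds from 10 µM DMSO stocks diluted in sample buffer and added. Fluorescence read for 2 min at 2 s intervals. Peak counts give agonist activity. EC50 expressed as ratio to metastin(45-54).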

[4] = Metabolic stability in mouse serum assessed as compound remaining at 0.1 mM after 1 hr by HPLC analysis; type: ADME; conditions: read-out: Stability
Procedure, shortened: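 Pooled mouse serum (45 µL) spiked with 5 µL of 1 mM aqueous peptide, giving 0.1 mM initial, and incubated at 37 °C. Aliquots taken at time 0 and after 1 h, quenched by boiling 3 min. Peptide quantified by HPLC peak area. Percent remaining relative to time 0; three independent experiments.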

Rattus norvegicus [5] = assay: Suppression of testosterone in plasma of rat at 1 nmol/h, sc measured after 13 days by radioimmunoassay; type: functional, organism-based
Procedure, shortened: (§1)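 Male rats given peptide continuously at 1 nmol/h. Plasma testosterone measured after 6 and 13 days; detection limit 0.04 ng/mL.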

Rattus norvegicus [6] = assay: Suppression of testosterone in plasma of Sprague-Dawley rat at 2 nmol/h, sc measured after 6 days by radioimmunoassay; type: functional
Procedure, shortened: (§2)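 9-week-old male CD(SD)IGS or Copenhagen rats (5/group) given peptide in distilled water by subcutaneous dorsal ALZET osmotic pump (2 mM, 0.001 mL/h) for 6 days; water-pump controls. Plasma (aprotinin/EDTA) testosterone measured by RIA on 0.05 mL. Values below detection limit (0.04 ng/mL) set to 0.04; results expressed as percent of control.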

Rattus norvegicus [7] = assay: Induction of ovulation in immature Wistar rats assessed as increase in number of oocytes at 30 to 100 nmol/kg administered dorsally by stereomicroscopy; type: functional, organism-based
Procedure, shortened: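 23-day-old female Wistar rats primed subcutaneously with eCG 10 IU/animal. Two days later, saline-dissolved agents injected dorsally at 30 or 100 nmol/kg (5 rats/group; saline control 6; hCG 10 IU positive control). Animals killed 24–25 h later. Oöcytes retrieved from oviducal ampulla under stereomicroscopy, or by flushing oviduct and uterus with saline, and counted.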

[8] = Bioavailability in Sprague-Dawley rat at 1 mg/kg, sc; type: ADME, organism-based; conditions: in vivo
Rattus norvegicus [9] = assay: Suppression of testosterone in plasma of Copenhagen rat at 2 nmol/h, sc measured after 6 days by radioimmunoassay; type: functional, organism-based; procedure, shortened: as §2
[10] = Plasma concentration in Copenhagen rat at 2 nmol/h, sc measured after 6 days by radioimmunoassay; type: ADME, organism-based
Rattus norvegicus [11] = assay: Suppression of testosterone in plasma of rat at 1 nmol/h, sc measured after 6 days by radioimmunoassay; type: functional, organism-based; procedure, shortened: as §1

KiSS-1 receptor (Rattus norvegicus, UniProt Q924U1), sequence (Q924U1 whole entry): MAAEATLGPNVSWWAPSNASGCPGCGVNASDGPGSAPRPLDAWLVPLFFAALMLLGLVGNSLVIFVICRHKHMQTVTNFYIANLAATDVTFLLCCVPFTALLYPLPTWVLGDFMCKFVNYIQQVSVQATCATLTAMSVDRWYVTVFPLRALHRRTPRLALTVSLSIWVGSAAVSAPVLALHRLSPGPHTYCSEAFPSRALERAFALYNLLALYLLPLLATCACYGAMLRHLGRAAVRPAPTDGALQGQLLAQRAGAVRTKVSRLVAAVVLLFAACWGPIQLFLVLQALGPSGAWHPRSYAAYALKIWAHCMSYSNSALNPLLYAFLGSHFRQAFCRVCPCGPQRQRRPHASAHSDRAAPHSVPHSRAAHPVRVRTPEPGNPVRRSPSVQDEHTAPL
T1 sequence (Q969F8 whole entry): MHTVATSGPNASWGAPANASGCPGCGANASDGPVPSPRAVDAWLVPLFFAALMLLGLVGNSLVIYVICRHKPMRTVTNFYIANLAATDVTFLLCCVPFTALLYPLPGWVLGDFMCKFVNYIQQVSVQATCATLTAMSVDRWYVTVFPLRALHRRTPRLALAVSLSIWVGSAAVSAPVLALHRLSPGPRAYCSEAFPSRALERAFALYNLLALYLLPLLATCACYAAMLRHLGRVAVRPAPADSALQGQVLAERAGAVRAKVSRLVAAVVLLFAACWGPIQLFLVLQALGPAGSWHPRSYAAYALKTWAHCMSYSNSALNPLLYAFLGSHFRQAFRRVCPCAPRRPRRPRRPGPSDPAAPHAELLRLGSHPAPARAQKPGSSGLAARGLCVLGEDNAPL

Row | Structure (SMILES) | Ki (KiSS-1 receptor [1]) [nM] | Ki (KiSS-1 receptor [2]) [nM] | fold change (FC) (KiSS-1 receptor [3]) | other results
1 | CNC(N)=NCCC[C@H](NC(=O)[C@H](CC(C)C)NC(=O)NNC(=O)[C@H](Cc1ccccc1)NC(=O)[C@H](CO)NC(=O)[C@H](CC(N)=O)NC(=O)[C@@H](NC(=O)[C@@H](CC(N)=O)NC(=O)[C@H](N)Cc1ccc(O)cc1)[C@@H](C)O)C(=O)N[C@@H](Cc1ccccc1)C(N)=O | 0.25 | 0.29 | – | remaining at 1 h, 100 µM [4]: 65.8%
2 | CCNC(=O)[C@@H]1CCCN1C(=O)[C@H](CCCNC(=N)N)NC(=O)[C@H](CC(C)C)NC(=O)[C@@H](CC(C)C)NC(=O)[C@H](Cc1ccc(O)cc1)NC(=O)[C@H](CO)NC(=O)[C@H](Cc1c[nH]c2ccccc12)NC(=O)[C@H](Cc1c[nH]cn1)NC(=O)[C@@H]1CCC(=O)N1 | – | – | – | Activity (Rattus norvegicus [5]): Active
3 | CNC(=N)NCCC[C@H](NC(=O)[C@H](CC(C)C)NC(=O)CNC(=O)[C@H](Cc1ccccc1)NC(=O)[C@H](CO)NC(=O)[C@H](CC(N)=O)NC(=O)[C@H](Cc1c[nH]c2ccccc12)NC(=O)[C@H](CC(N)=O)NC(=O)[C@H](N)Cc1ccc(O)cc1)C(=O)N[C@@H](Cc1ccccc1)C(N)=O | – | – | 0.93 | Activity (Rattus norvegicus [6]): Active
4 | CNC(=N)NCCC[C@H](NC(=O)[C@H](CC(C)C)NC(=O)NNC(=O)[C@H](Cc1ccccc1)NC(=O)[C@H](CO)NC(=O)[C@H](CC(N)=O)NC(=O)[C@H](Cc1c[nH]c2ccccc12)NC(=O)[C@H](CC(N)=O)NC(=O)[C@H](N)Cc1cccnc1)C(=O)N[C@@H](Cc1ccccc1)C(N)=O (H-[d3Pal]NWNSF[azaGly]L[Arg(Me)]F-NH2) | 0.14 | 0.12 | 2.3 | –
5 | CNC(=N)NCCC[C@H](NC(=O)[C@H](CC(C)C)NC(=O)NNC(=O)[C@H](Cc1ccccc1)NC(=O)[C@H](CO)NC(=O)[C@H](CC(N)=O)NC(=O)[C@H](CC1CCCCC1)NC(=O)[C@@H](CC(N)=O)NC(=O)[C@H](N)Cc1cccnc1)C(=O)N[C@@H](Cc1ccccc1)C(N)=O (H-[d3Pal][dN][Cha]NSF[azaGly]L[Arg(Me)]F-NH2) | 0.18 | 0.2 | 10 | –
6 | CNC(=N)NCCC[C@H](NC(=O)[C@H](CC(C)C)NC(=O)NNC(=O)[C@H](Cc1ccccc1)NC(=O)[C@H](CO)NC(=O)[C@H](CC(N)=O)NC(=O)[C@H](Cc1c[nH]c2ccccc12)NC(=O)[C@H](CC(N)=O)NC(=O)[C@@H](C)N)C(=O)N[C@@H](Cc1ccccc1)C(N)=O (H-[dA]NWNSF[azaGly]L[Arg(Me)]F-NH2) | 0.52 | 0.51 | 4.9 | –
7 | CC[C@H](C)[C@H](NC(=O)[C@H](N)Cc1ccc(O)cc1)C(=O)N[C@@H](CC(N)=O)C(=O)N[C@@H](CO)C(=O)N[C@@H](Cc1ccccc1)C(=O)NNC(=O)N[C@@H](CC(C)C)C(=O)N[C@@H](CCCNC(=N)NC)C(=O)N[C@@H](Cc1ccccc1)C(N)=O (H-[dY]INSF[azaGly]L[Arg(Me)]F-NH2) | 0.13 | 0.12 | 14 | –
8 | CNC(N)=NCCC[C@H](NC(=O)[C@H](CC(C)C)NC(=O)NNC(=O)[C@H](Cc1ccccc1)NC(=O)[C@H](CO)NC(=O)[C@H](CC(N)=O)NC(=O)[C@H](CO)NC(=O)[C@H](N)Cc1ccc(O)cc1)C(=O)N[C@@H](Cc1ccccc1)C(N)=O (H-[dY]SNSF[azaGly]L[Arg(Me)]F-NH2) | 0.3 | 0.21 | – | –
9 | CNC(=N)NCCC[C@H](NC(=O)[C@H](CC(C)C)NC(=O)NNC(=O)[C@H](Cc1ccccc1)NC(=O)[C@H](CO)NC(=O)[C@H](CC(N)=O)NC(=O)[C@@H](NC(=O)[C@H](N)Cc1ccc(O)cc1)[C@@H](C)O)C(=O)N[C@@H](Cc1ccccc1)C(N)=O (H-[dY]TNSF[azaGly]L[Arg(Me)]F-NH2) | 0.24 | 0.2 | 8.9 | –

Further lines, with some results ahead:

Row | Ki (KiSS-1 receptor [1]) [nM] | Ki (KiSS-1 receptor [2]) [nM] | fold change (FC) (KiSS-1 receptor [3]) | Structure (SMILES) | other results
10 | 0.093 | 0.086 | – | CNC(N)=NCCC[C@H](NC(=O)[C@H](CC(C)C)NC(=O)NNC(=O)[C@H](Cc1ccccc1)NC(=O)[C@H](CO)NC(=O)[C@H](CC(N)=O)NC(=O)[C@H](Cc1c[nH]c2ccccc12)NC(=O)[C@@H](CO)NC(=O)[C@H](N)Cc1ccc(O)cc1)C(=O)N[C@@H](Cc1ccccc1)C(N)=O | –
11 | 0.043 | 0.033 | 6.2 | CNC(=N)NCCC[C@H](NC(=O)[C@H](CC(C)C)NC(=O)NNC(=O)[C@H](Cc1ccccc1)NC(=O)[C@H](CO)NC(=O)[C@H](CC(N)=O)NC(=O)[C@H](Cc1c[nH]c2ccccc12)NC(=O)[C@@H](Cc1cnc[nH]1)NC(=O)[C@H](N)Cc1ccc(O)cc1)C(=O)N[C@@H](Cc1ccccc1)C(N)=O | –
12 | 0.059 | 0.044 | 2.4 | CNC(=N)NCCC[C@H](NC(=O)[C@H](CC(C)C)NC(=O)NNC(=O)[C@H](Cc1ccccc1)NC(=O)[C@H](CO)NC(=O)[C@H](CC(N)=O)NC(=O)[C@H](Cc1c[nH]c2ccccc12)NC(=O)[C@H](N)Cc1ccc(O)cc1)C(=O)N[C@@H](Cc1ccccc1)C(N)=O (H-[dY]WNSF[azaGly]L[Arg(Me)]F-NH2) | remaining at 1 h, 100 µM [4]: 43.4%
13 | 0.051 | 0.032 | – | CNC(N)=NCCC[C@H](NC(=O)[C@H](CC(C)C)NC(=O)NNC(=O)[C@H](Cc1ccccc1)NC(=O)[C@H](CO)NC(=O)[C@H](CC(N)=O)NC(=O)[C@H](Cc1ccc2ccccc2c1)NC(=O)[C@H](N)Cc1ccc(O)cc1)C(=O)N[C@@H](Cc1ccccc1)C(N)=O (H-[dY][2Nal]NSF[azaGly]L[Arg(Me)]F-NH2) | –
14 | 0.12 | 0.12 | – | CNC(N)=NCCC[C@H](NC(=O)[C@H](CC(C)C)NC(=O)NNC(=O)[C@H](Cc1ccccc1)NC(=O)[C@H](CO)NC(=O)[C@H](CC(N)=O)NC(=O)[C@H](Cc1ccccc1)NC(=O)[C@@H](CC(N)=O)NC(=O)[C@H](N)Cc1ccc(O)cc1)C(=O)N[C@@H](Cc1ccccc1)C(N)=O (H-[dY][dN]FNSF[azaGly]L[Arg(Me)]F-NH2) | remaining at 1 h, 100 µM [4]: 24.7%
15 | 0.076 | 0.055 | 17 | CNC(=N)NCCC[C@H](NC(=O)[C@H](CC(C)C)NC(=O)NNC(=O)[C@H](Cc1ccccc1)NC(=O)[C@H](CO)NC(=O)[C@H](CC(N)=O)NC(=O)[C@H](CC1CCCCC1)NC(=O)[C@@H](CC(N)=O)NC(=O)[C@H](N)Cc1ccc(O)cc1)C(=O)N[C@@H](Cc1ccccc1)C(N)=O (H-[dY][dN][Cha]NSF[azaGly]L[Arg(Me)]F-NH2) | –
16 | 0.11 | 0.065 | 4.5 | CNC(=N)NCCC[C@H](NC(=O)[C@H](CC(C)C)NC(=O)NNC(=O)[C@H](Cc1ccccc1)NC(=O)[C@H](CO)NC(=O)[C@H](CC(N)=O)NC(=O)[C@@H](Cc1c[nH]c2ccccc12)NC(=O)[C@H](N)Cc1ccc(O)cc1)C(=O)N[C@@H](Cc1ccccc1)C(N)=O (H-[dY][dW]NSF[azaGly]L[Arg(Me)]F-NH2) | –
17 | 0.1 | 0.089 | 4.8 | CNC(=N)NCCC[C@H](NC(=O)[C@H](CC(C)C)NC(=O)NNC(=O)[C@H](Cc1ccccc1)NC(=O)[C@H](CO)NC(=O)[C@H](CC(N)=O)NC(=O)[C@@H](Cc1ccncc1)NC(=O)[C@H](N)Cc1ccc(O)cc1)C(=O)N[C@@H](Cc1ccccc1)C(N)=O [KISS1-305] (H-[dY][d4Pal]NSF[azaGly]L[Arg(Me)]F-NH2) | Activity (Rattus norvegicus [6]): 0.04 ng/mL; Activity (Rattus norvegicus [7]): Active; bioavailability [8]: 40.4%; Activity (Rattus norvegicus [5]): Active; remaining at 1 h, 100 µM [4]: 54.9%; Activity (Rattus norvegicus [9]): Active; concentration at 144 h [10]: 0.95 nM; Activity (Rattus norvegicus [11]): Active
